Reference: PubChem BioAssay
A number with no mark means an inactive call. Results filed as inconclusive are left out. The source made the active and inactive calls.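 How the source made its calls, unless noted: active means cell viability at or below a set limit in both duplicate runs, the limit being the all-compound median minus 4 SD (cut at about 23% in these data, passing the limit was not always enough); inconclusive means no clear call, values can overlap the other calls; inactive means the rest.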

Columns and labels:
[1] = OD615 S. cerevisiae growth inhibition, permissive medium, pilot counter-assay, permissive growth control for S. cerevisiae lifespan shortening project (AID 705;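 active means growth inhibition above 25% in both replicates, a cutoff set 3 SD above the mean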); details: OD615, 24 h, at 10 µM, hits give high values
In short: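 System – S. cerevisiae with engineered DeaD lifespan system · Buffer or medium – SC raffinose/galactose permissive medium · Schedule – cells pre-grown 4 h, then 24 h compound exposure, 30 °C humidified · Technique – culture turbidity as optical density at 615 nm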

[2] = Restrictive medium S. cerevisiae growth inhibition, OD615, pilot screen of yeast lifespan reduction project, restrictive growth control (AID 706;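 active means growth inhibition above a set limit, 3 SD over mean compound inhibition, in both replicates, cut at about 43% in these data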;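 further: modified DeaD lifespan yeast strain shifted to restrictive glucose medium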); details: OD615, 48 h, at 10 µM, hits give high values
In short: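 Material: engineered S. cerevisiae DeaD strain / Medium: glucose-based CSMM-D restrictive medium / Compound: single dose of 10 µM compound final, 0.25% DMSO / Timing: 4 h pre-incubation, 48 h exposure at 30 °C / Technique: OD615 absorbance reading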

[3] = viability gain of MRP-1-high H69AR cells under doxorubicin, pilot screen, MRP-1 activator project, CellTiter-Glo, duplicate (AID 807;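 active means viability increase at or above a cutoff of the median across tested compounds plus 3 SD, cut at about 8.5% in these data, passing the limit was not always enough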;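 further: compound pretreatment 18-22 h then 72 h combined with doxorubicin; 0% = doxorubicin alone and 100% = vehicle without doxorubicin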); details: H69AR viability with doxorubicin, CellTiter-Glo luminescence; at 10 µM; hits give high values
[4] = growth suppression of beta-catenin knockout HCT116, pilot screen, human colon tumor cells (AID 823); details: CellTiter-Glo, 60 h, at 10 µM, hits give low values;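 further: 0% = wells killed by 20 µM Hyamine and 100% = untreated DMSO cell wells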
[5] = growth suppression of PTEN-deleted HCT116, pilot screen, cell-based, HCT116 clonal line, CellTiter-Glo (AID 824;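 active means viability at or below 27.92% in each of two runs, the all-compound median minus 4 SD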;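 further: 0% = 20 µM Hyamine control and 100% = vehicle cell control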); details: 60 h, at 10 µM, hits give low values
[6] = inhibitors of the yeast RAM network, pilot screen, dse1pr::URA3 reporter, 5-FOA selection (AID 869;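 active means inhibition over a set limit, the all-compound mean plus 3 SD, in both replicate runs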;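 further: 0% = DMSO wells with no growth and 100% = 10 µM 1-NA-PP1 with full growth; RAM network block rescues cells from 5-FOA so hits raise OD615 growth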); details: S. cerevisiae dse1pr::URA3 5-FOA growth, OD615, 2 d; at 10 µM; hits give high values; strain carries analog-sensitive mutant Cbk1 kinase
[7] = RAM signaling pathway blockade in yeast – S. cerevisiae, Pdr1DBD-CYC8 efflux-inhibited sensitized strain, primary screen (AID 1298;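 active means RAM network inhibition above 8.4% in each of two replicates, 3 SD over the compound average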;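 further: 0% = DMSO untreated cells without growth and 100% = 10 µM 1-NA-PP1 full growth; higher means more yeast growth rescued from 5-FOA killing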); details: S. cerevisiae cbk1-as DSE1-URA3 strain, 5-FOA growth OD615, 2 d; at 50 µM; hits give high values

Row | SMILES | growth inhibition [1] | growth inhibition [2] | viability increase [3] | viability [4] | viability [5] | inhibition [6] | RAM network inhibition [7]
1 | COc1ccc(-c2c(C)oc3c(CN4CCN(C)CC4)c(O)ccc3c2=O)cc1 | -13.2% | -13.7% | -8.83% | 106% | 96.5% | 0.58% | -0.85%
2 | O=C(NCCc1csc(-c2cccnc2)n1)c1ccco1 | 4.59% | 4.47% | -4.68% | 105% | 98.6% | 0.97% | 2.36%
3 | CCOC(=O)Cn1c(CN2CCOCC2)nc2c1c(=O)n(C)c(=O)n2C | -1.92% | -5.31% | 1.26% | 107% | 103% | 1.72% | 2.19%
4 | CCOC(=O)N1CCc2c(sc(NC(=O)c3ccc(S(=O)(=O)N4CCCC4)cc3)c2C#N)C1 | -3.65% | -5.41% | -1.2% | 99.1% | 85% | 2.04% | 5.32%
5 | NC(=O)c1ccsc1NC(=O)c1cccs1 | -5% | -5.65% | -2.23% | 104% | 92.8% | 1.59% | 0.37%
6 | Oc1c(C(c2cccs2)N2CCN(c3ccccc3)CC2)sc2ncnn12 (stereo unspecified) | -13.2% | -5.4% | 12.3% (active) | 90.9% | 89.5% | 1.53% | 1.45%
7 | CCOc1ccc(NC(=O)CSc2nc3c(c(=O)n2C)SC(C)C3)cc1 (stereo unspecified) | -13.6% | -13.2% | -0.83% | 93.5% | 91.6% | 4.75% | 5.69%
8 | CCOC(=O)C1=C(N)OC2=C(C(=O)CCC2)C1c1ccccc1OCC (stereo unspecified) | -3.85% | -4.66% | -0.08% | 100% | 103% | 1.05% | 8.68%
9 | COc1ccc(Cn2c(=O)[nH]c3cc(C(=O)N4CCN(Cc5ccccc5)CC4)ccc3c2=O)cc1 | 1.4% | -4.04% | 1.49% | 36.3% | 49.7% | 0.835% | 1.57%
10 | Cc1nnc(SCc2ccc(Cl)cc2Cl)[nH]c1=O | -11.1% | 1.19% | 0.05% | 104% | 99.1% | 0.42% | 4.49%
11 | Cc1ccc(CC(=O)N2CCC(c3nc4c(nnn4Cc4ccccc4)c(=O)[nH]3)CC2)cc1 | -10.5% | -7.38% | -1.07% | 76.9% | 78.9% | 0.71% | 3%
12 | CC1(C)Nc2ccccc2N(CC(=O)N2CCCCC2)C1=O | 0.325% | -1.38% | -0.05% | 107% | 103% | -0.16% | 0.97%
13 | O=C(N1CCOCC1)N1CCN(c2ccccc2F)CC1 | -0.135% | 0.07% | -2.64% | 97.9% | 99.7% | 0.325% | 4.21%
14 | Cn1c(SCC(=O)Nc2cccc(F)c2)nnc1-c1cccnc1 | -4.63% | -4.04% | 0.87% | 105% | 104% | 0.035% | 3.15%
15 | CC(=O)c1cccc(NC(=O)C2CCN(S(=O)(=O)c3ccc(F)cc3)CC2)c1 | -6.23% | 1.16% | -2.82% | 92% | 93.5% | 3.66% | 5.67%
16 | Cc1ccc2oc3c(c(=O)c2c1)C(c1cccc(O)c1)N(c1ccccn1)C3=O (stereo unspecified) | -2.51% | -0.22% | -2.59% | 79.4% | 68.2% | 1.81% | 4.84%
17 | O=C(Nc1cnc2ccccc2c1)c1ccncc1 | -8.13% | -8.73% | -2.98% | 99.7% | 87.1% | 2.08% | 1.19%
18 | CCOC(=O)c1[nH]c(C)c(C(=O)Nc2ccc(C)c(C)c2)c1C | -12.6% | -10.7% | -4.91% | 64.1% | 45.9% | 1.46% | 1.84%
